Data taken from ChEMBL document CHEMBL1153564 (Antimicrob Agents Chemother, 2008).
Converted amounts (≈) assume the structure as drawn. The source made the active and inactive calls. The rule behind the calls is not given here. Starred links: 1 amine or outer side, 2 acyl side, 3 side chain; linkers in the order of their positions; H or OH if unused. Positions of bridges follow the written chain, without caps; N, C: chain ends. Non-standard residues stand in square brackets, D forms with d. Residues, ends and D or L forms follow the SMILES beside them. *: point of attachment. pTerphenylCO(4''-OnC5H11) = CCCCCOc1ccc(-c2ccc(-c3ccc(C(=O)*)cc3)cc2)cc1; Orn(4R-OH,5R-OH) = O=C([C@H](C[C@@H](O)[C@@H](O)N[*:3])N[*:1])[*:2]; hTyr(3S-OH,4S-OH) = N[C@H](C(=O)O)[C@H](O)[C@@H](O)c1ccc(O)cc1; Pro(3S-OH,4S-Me) = C[C@H]1CN[C@H](C(=O)O)[C@H]1O; Hyp = O=C(O)[C@@H]1C[C@@H](O)CN1

Experiments:
[1] = system: Nakaseomyces glabratus; assay: Antifungal activity against Candida glabrata 32930 infected in neutropenic ICR/Swiss mouse candidiasis model assessed as fungal count per kidney administered 2 hrs postinfection measured up to 48 hrs; format: functional
Method in brief: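 Untreated neutropenic mice infected via the tail vein (inoculum about 6.1 log10 CFU/ml, 0.1 ml). Growth is the rise in kidney CFU over 48 h. Kidneys were homogenised, serially diluted 1:10 and plated on SDA for 24 h at 35°C. Mean of three mice.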

[2] = system: Candida albicans; assay: Antifungal activity against Candida albicans 98-17 assessed as complete growth inhibition after 24 hrs by CLSI end point method; format: functional; settings: 98-17, 24 h
Method in brief: (§1)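 CLSI M27-A2 broth dilution. Two end points read against the drug-free control well: partial inhibition (CLSI end point) and complete inhibition. Run in duplicate on four separate occasions; value is the mean. Drug stock in DMSO, diluted in 0.9% NaCl.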

[3] = system: Mus musculus; assay: Cmax in serum of neutropenic ICR/Swiss mouse candidiasis model at 80 mg/kg, ip up to 4 hrs by reverse-phase high-pressure liquid chromatography; format: ADME, organism-based; design: dose 80 mg/kg, route intraperitoneal; settings: in vivo
Method in brief: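 Infected neutropenic ICR/Swiss mice given single ip doses (5, 20 or 80 mg/kg; 0.2 ml); serum from three isoflurane-anaesthetised mice at 1, 4, 8, 12, 24 and 48 h, stored at −80°C, assayed by reverse-phase HPLC with fluorescence detection, loratadine internal standard, linear 10–50,000 ng/ml. Noncompartmental analysis; half-life by nonlinear least squares.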

[4] = system: Nakaseomyces glabratus; assay: Antifungal activity against Candida glabrata 35315 assessed as complete growth inhibition after 24 hrs by CLSI end point method; format: functional; settings: Nakaseomyces glabratus, 35315, 24 h
Method in brief: (§2)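 Two end points were read against the drug-free control well: partial growth inhibition (the CLSI end point) and complete inhibition. Run in duplicate on four separate occasions; the value is the mean. Drug stock was made in DMSO and diluted in 0.9% NaCl.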

[5] = system: Nakaseomyces glabratus; assay: Antifungal activity against Candida glabrata 32930 infected in neutropenic ICR/Swiss mouse candidiasis model assessed as dose required to maintain […] of 1.83 +/- 0.54 log10CFU per kidney administered intraperitoneally every 24 hrs up to 4 days measured per 24 hrs; format: functional
[6] = system: Nakaseomyces glabratus; assay: Antifungal activity against Candida glabrata 570 infected in neutropenic ICR/Swiss mouse candidiasis model assessed as fungal count per kidney administered 2 hrs postinfection measured up to 48 hrs; format: functional
Method in brief: (§3)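 Female ICR/Swiss mice (23–27 g) made neutropenic with cyclophosphamide s.c. (150 mg/kg day −4, 100 mg/kg day −1, 100 mg/kg day +2). Infected by tail vein with 0.1 ml inoculum (~6.1 log10 CFU/ml). Kidneys of untreated mice were homogenised and plated on SDA for 24 h at 35°C. Growth over 48 h is given as log10 CFU/kidney.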

[7] = system: Nakaseomyces glabratus; assay: Antifungal activity against Candida glabrata 5376 infected in neutropenic ICR/Swiss mouse candidiasis model assessed as reduction of […] in kidney at 20 mg/kg, ip administered 2 hrs postinfection as single dose measured within 1 to 4 hrs post dosing by time-kill assay; format: functional, organism-based; design: dose 20 mg/kg
Method in brief: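 Neutropenic mice were infected i.v. and 2 h later given a single i.p. dose (1.25, 5 or 20 mg/kg). Groups of three treated and three control mice were killed at intervals over 96 h, and kidney CFU were counted on SDA (limit 100 CFU/ml). The post-antifungal effect is t − c: the time for a 1 log10 CFU/kidney increase once serum levels fall below the MIC in treated mice, minus the same time in controls.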

[8] = system: Nakaseomyces glabratus; assay: Antifungal activity against Candida glabrata 5376 infected in neutropenic ICR/Swiss mouse candidiasis model assessed as dose required for 1-log10 reduction in […] per kidney administered intraperitoneally every 16 hrs up to 4 days measured per 96 hrs; format: functional
Method in brief: (§4)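 Neutropenic ICR/Swiss mice infected i.v. with the strain; therapy began 2 h later. Total doses of 1.25–320 mg/kg/96 h were given i.p. as 1, 2, 4 or 6 doses (q96h, q48h, q24h, q16h), three mice per regimen. Kidney CFU were counted after 4 days. Effect is the change from untreated controls at the end of therapy.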

[9] = system: Nakaseomyces glabratus; assay: Antifungal activity against Candida glabrata 33609 assessed as partial growth inhibition after 24 hrs by CLSI end point method; format: functional; settings: Nakaseomyces glabratus, 33609, 24 h; method in brief: as §1
[10] = system: Candida albicans; assay: Antifungal activity against Candida albicans K-1 infected in neutropenic ICR/Swiss mouse candidiasis model assessed as dose required for 1-log10 reduction in […] per kidney administered intraperitoneally every 24 hrs up to 4 days measured per 96 hrs; format: functional
Method in brief: (§5)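 Neutropenic mice were infected iv with C. albicans K-1 2 h before therapy. Total doses of 1.25, 5, 20, 80 and 320 mg/kg/96 h were split into 1, 2, 4 or 6 ip doses (q96h, q48h, q24h, q16h), three mice per regimen. Effect is the log10 CFU/kidney relative to untreated controls at 96 h. Static and 1-log doses were taken from a Hill model fit.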

[11] = system: Nakaseomyces glabratus; assay: Antifungal activity against Candida glabrata 5376 infected in neutropenic ICR/Swiss mouse candidiasis model assessed as […] burden per kidney administered intraperitoneally once every 96 hrs measured per 96 hrs; format: functional; settings: Nakaseomyces glabratus, 5376, Kidney, ip; method in brief: as §4
[12] = system: Nakaseomyces glabratus; assay: Antifungal activity against Candida glabrata 5376 infected in neutropenic ICR/Swiss mouse candidiasis model assessed as dose required for 1-log10 reduction in […] per kidney administered intraperitoneally every 24 hrs up to 4 days measured per 96 hrs; format: functional; method in brief: as §4
[13] = system: Nakaseomyces glabratus; assay: Antifungal activity against Candida glabrata 32930 assessed as partial growth inhibition after 24 hrs by CLSI end point method; format: functional; settings: Nakaseomyces glabratus, 32930, 24 h; method in brief: as §1
[14] = system: Nakaseomyces glabratus; assay: Antifungal activity against Candida glabrata 5592 infected in neutropenic ICR/Swiss mouse candidiasis model assessed as fungal count per kidney administered 2 hrs postinfection measured up to 48 hrs; format: functional; method in brief: as §3
[15] = system: Candida albicans; assay: Antifungal activity against Candida albicans K-1 infected in neutropenic ICR/Swiss mouse candidiasis model assessed as dose required for 1-log10 reduction in […] per kidney administered intraperitoneally every 48 hrs up to 4 days measured per 96 hrs; format: functional; method in brief: as §5
[16] = system: Nakaseomyces glabratus; assay: Antifungal activity against Candida glabrata 35315 infected in neutropenic ICR/Swiss mouse candidiasis model assessed as fungal count per kidney administered 2 hrs postinfection measured up to 48 hrs; format: functional; method in brief: as §3
[17] = system: Candida albicans; assay: Antifungal activity against Candida albicans K-1 infected in neutropenic ICR/Swiss mouse candidiasis model assessed as reduction of […] in kidney at 1.25 mg/kg, ip administered 2 hrs postinfection as single dose measured after 96 hrs post dosing by time-kill assay; format: functional, organism-based; design: dose 1.25 mg/kg
Method in brief: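 Neutropenic mice given a single ip dose (1.25, 5 or 20 mg/kg) 2 h after tail-vein infection. Kidneys from 3 mice per time point collected nine times over 96 h. Homogenates serially diluted 1:10 and plated on SDA, 24 h at 35°C. Detection limit 100 CFU/ml.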

[18] = system: Nakaseomyces glabratus; assay: Antifungal activity against Candida glabrata 34341 assessed as partial growth inhibition after 24 hrs by CLSI end point method; format: functional; settings: Nakaseomyces glabratus, 34341, 24 h; method in brief: as §2
[19] = system: Nakaseomyces glabratus; assay: Antifungal activity against Candida glabrata 34341 assessed as complete growth inhibition after 24 hrs by CLSI end point method; format: functional; settings: Nakaseomyces glabratus, 34341, 24 h; method in brief: as §2

CCCCCOc1ccc(-c2ccc(-c3ccc(C(=O)N[C@H]4C[C@@H](O)[C@@H](O)NC(=O)[C@@H]5[C@@H](O)[C@@H](C)CN5C(=O)[C@H]([C@@H](C)O)NC(=O)[C@H]([C@H](O)[C@@H](O)c5ccc(O)cc5)NC(=O)[C@@H]5C[C@@H](O)CN5C(=O)[C@H]([C@@H](C)O)NC4=O)cc3)cc2)cc1 [ANIDULAFUNGIN] ({pTerphenylCO(4''-OnC5H11)}-[Orn(4R-OH,5R-OH)]T[Hyp][hTyr(3S-OH,4S-OH)]T[Pro(3S-OH,4S-Me)]; lactam 1-C)
log10cfu [1]: 1.29 | MIC [2]: 0.12 µg/mL (≈ 0.105 µM) | Cmax [3]: 60 µg/mL | MIC [4]: 1 µg/mL (≈ 0.877 µM) | Activity [5]: 1.58 mg/kg | log10cfu [6]: 2.45 | Activity [7]: Active | Activity [8]: 56.7 mg/kg | MIC [9]: 0.03 µg/mL (≈ 0.0263 µM) | Activity [10]: 8.1 mg/kg | ED50 [11]: 8.12 mg/kg | Activity [12]: 30.8 mg/kg | MIC [13]: 0.06 µg/mL (≈ 0.0526 µM) | log10cfu [14]: 2.1 | Activity [15]: 9.19 mg/kg | log10cfu [16]: 0.97 | Activity [17]: Active | MIC [18]: 0.12 µg/mL (≈ 0.105 µM) | MIC [19]: 1 µg/mL (≈ 0.877 µM)
